Experimental data: ChEMBL document CHEMBL3739324, “Characterization and Biological Evaluation of Diterpenoids from Casearia graveolens” (J Nat Prod, 2015)
The source made the active and inactive calls. No cut-off for these calls is given here.

Tests used:
PC-12 [1] = experiment: Stimulation of NGF-mediated neurite outgrowth in rat PC12 cells incubated for 96 hrs by phase contrast microscopy; format: functional, cell-based; conditions: for EC50: PC-12, 96 h
Method in brief: (§1)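 PC12 cells grown at 37 °C in DMEM with 5% FBS, 5% horse serum, penicillin/streptomycin, 5% CO2. Dissociated with 1 mM EGTA in PBS for 15 min, seeded at 3 × 10^4 cells/well on poly-L-lysine. After 24 h, switched to medium with 1% FBS, 1% HS, graded compound levels, with or without NGF (20 ng/mL; 100 ng/mL positive control), for 96 h.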

PC-12 [2] = experiment: Induction of neurite outgrowth in rat PC12 cells incubated for 96 hrs by phase contrast microscopy; format: functional, cell-based; method in brief: as §1

Row | Compound | EC50 (PC-12 [1]) | Activity (PC-12 [2]) | Activity (PC-12 [1])
1 | C=CC(=C)CC[C@]1(C)[C@H](C)C[C@H](OC)[C@@]23C(=C[C@H](OC(=O)CC)C[C@@H]12)[C@@H](OC(=O)CCC)O[C@H]3OC(C)=O | > 45 µM | inactive | 
2 | C=CC(=C)CC[C@]1(C)[C@H](C)CC[C@@]23C(=C[C@H](OC(=O)CCC)C[C@@H]12)[C@@H](OC(C)=O)O[C@H]3OC(C)=O |  |  | inactive
3 | C=CC(=C)CC[C@]1(C)[C@H](C)C[C@H](OC)[C@@]23C(=C[C@H](OC(=O)CC)C[C@@H]12)[C@@H](OC)O[C@H]3OC(C)=O | 4.4 µM | inactive | 
4 | C=CC(=C)CC[C@]1(C)[C@H](C)CC[C@@]23C(=C[C@H](OC(=O)CCC)C[C@@H]12)[C@@H](OC(=O)CCC)O[C@H]3OC(C)=O |  |  | inactive
5 | C=CC(=C)CC[C@]1(C)[C@H](C)CC[C@@]23[C@H](OC(C)=O)O[C@H](OC(=O)CCC)[C@@H]2CC(=O)C[C@@H]13 |  |  | inactive
6 | C=CC(=C)CC[C@]1(C)[C@H](C)C[C@H](OC)[C@@]23C(=C[C@H](OC(=O)CCC)C[C@@H]12)[C@@H](OC(C)=O)O[C@H]3OC(C)=O | 28.7 µM | inactive | 
7 | C=CC(=C)CC[C@]1(C)[C@H](C)CC[C@@]23C(=C[C@H](O)C[C@@H]12)[C@@H](OC)O[C@H]3OC(C)=O |  |  | inactive
8 | C=CC(=C)CC[C@]1(C)[C@H](C)C[C@H](OC)[C@@]23C(=C[C@H](OC(=O)CCC)C[C@@H]12)[C@@H](OC)O[C@H]3OC(C)=O | 20.6 µM | inactive | 
9 | C=CC(=C)CC[C@]1(C)[C@H](C)CC[C@@]23C(=C[C@H](O)C[C@@H]12)[C@@H](OC(=O)CCC)O[C@H]3OC(C)=O |  |  | inactive
10 | C=CC(=C)CC[C@]1(C)[C@H](C)C[C@H](OC)[C@@]23C(=C[C@H](O)C[C@@H]12)[C@@H](OC)O[C@H]3OC | 3.3 µM | inactive | 
